Experimental data published in ChEMBL document CHEMBL1121967 (J Med Chem, 1982).
Values joined by “and” are separate entries in the source; they are usually repeats but may differ in a detail not shown here. Equal entries are not always repeated. Active and inactive are the calls of the source. No cut-off for these calls is given here. Residues, ends and D or L forms follow the SMILES beside them.

What was measured:
Assay type in all cases: functional
[1] = species on record: Oryctolagus cuniculus; test: Negative log of the concentration producing 50% of the maximum effect was measured in Rabbit mesenteric vein
Outline: (§1)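 Isolated helical strips of rabbit mesenteric vein, longitudinal strips of guinea pig ileum, or helical strips of guinea pig trachea, held in 10-mL baths of Krebs' solution at 37 °C gassed with 95% O2/5% CO2. Isometric tension recorded. Cumulative agonist concentrations 10⁻¹⁰ to 10⁻⁵ M. pD2 is -log concentration giving 50% of the compound's own maximum. Intrinsic activity is a fraction of SP's, and affinity is relative to SP. Values come from 10-12 determinations.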

[2] = species on record: Cavia porcellus; test: Concentration producing 50% of the maximum effect was tested in guinea pig ileum; conditions: read-out: ED50 (the source's name); outline: as §1
[3] = species on record: Cavia porcellus; test: The intrinsic activity was measured in guinea pig trachea; outline: as §1
[4] = species on record: Cavia porcellus; test: Negative log of the concentration producing 50% of the maximum effect was measured in guinea pig ileum; conditions: for Kb: Cavia porcellus, Ileum, read-out: pA2 (converted); outline: as §1
[5] = species on record: Oryctolagus cuniculus; test: Relative affinity was determined with substance P(SP) in Rabbit mesenteric vein; outline: as §1
[6] = species on record: Oryctolagus cuniculus; test: The intrinsic activity was measured in Rabbit mesenteric vein; conditions: for Kb: read-out: pA2 (converted); outline: as §1
[7] = species on record: Cavia porcellus; test: Relative affinity was determined with substance P(SP) in guinea pig trachea; outline: as §1
[8] = species on record: Cavia porcellus; test: The intrinsic activity was measured in guinea pig ileum; outline: as §1
[9] = species on record: Oryctolagus cuniculus; test: Concentration producing 50% of the maximum effect was tested in Rabbit mesenteric vein; outline: as §1
[10] = species on record: Cavia porcellus; test: Concentration producing 50% of the maximum effect was tested in guinea pig trachea; conditions: read-out: ED50 (the source's name); outline: as §1
[11] = species on record: Cavia porcellus; test: Relative affinity was determined with substance P(SP) in guinea pig ileum; outline: as §1
[12] = species on record: Cavia porcellus; test: Negative log of the concentration producing 50% of the maximum effect was measured in guinea pig trachea; outline: as §1
[13] = species on record: Cavia porcellus; test: Negative log of the concentration producing 50% of the maximum effect was measured in guinea pig ileum as pA2-pA10
[14] = species on record: Cavia porcellus; test: Concentration producing 50% of the maximum effect was tested in guinea pig trachea; inactive; outline: as §1
[15] = species on record: Cavia porcellus; test: Concentration producing 50% of the maximum effect was tested in guinea pig ileum; inactive; outline: as §1
[16] = species on record: Oryctolagus cuniculus; test: Negative log of the concentration producing 50% of the maximum effect was measured in Rabbit mesenteric vein as pA2-pA10

Structure (SMILES)	pD2 [1]	EC50 [2] [nM]	pD2 [4]	RA [5]	RA [7]	Intrinsic actvity [8]	ED50 [9] [nM]	EC50 [10] [nM]	RA [11]	pD2 [12]	pA2 minus pA10 difference [13]	other results
CSCC[C@H](NC(=O)[C@H](CC(C)C)NC(=O)CNC(=O)[C@H](Cc1ccccc1)NC(=O)[C@H](Cc1ccccc1)NC(=O)[C@@H](N)CCC(N)=O)C(N)=O (H-QFFGLM-NH2)	7.1	1.2	8.91	33	507	1	80	34	146	7.46	–	Intrinsic actvity [3]: 1.25; Activity [6]: 1
CSCC[C@H](NC(=O)[C@H](CC(C)C)NC(=O)[C@H](Cc1c[nH]c2ccccc12)NC(=O)[C@H](Cc1ccccc1)NC(=O)[C@H](Cc1ccccc1)NC(=O)[C@H](CCC(N)=O)NC(=O)[C@H](CCC(N)=O)NC(=O)[C@@H]1CCCN1C(=O)[C@H](CCCCN)NC(=O)[C@@H]1CCCN1C(=O)[C@@H](N)CCCN=C(N)N)C(N)=O	–	–	–	–	–	–	–	–	–	–	0.45	Kb [4]: 21400 nM
CSCC[C@H](NC(=O)[C@H](Cc1c[nH]c2ccccc12)NC(=O)CNC(=O)[C@H](Cc1ccccc1)NC(=O)[C@H](Cc1ccccc1)NC(=O)[C@@H](N)CCCN=C(N)N)C(N)=O (H-RFFGWM-NH2)	–	–	–	<0.1	–	–	–	–	–	–	0.82	Kb [4]: 9770 nM; ED50 [14]: inactive; Kb [6]: 11000 nM; ED50 [15]: inactive; Activity [16]: 0.69
CSCC[C@H](NC(=O)[C@H](CC(C)C)NC(=O)CNC(=O)[C@H](Cc1ccccc1)NC(=O)[C@H](Cc1c[nH]c2ccccc12)NC(=O)[C@@H](N)CCCN=C(N)N)C(N)=O (H-RWFGLM-NH2)	5.56	250	6.6	0.9	2.8	0.9	2700	6600	0.7	5.18	–	–
CSCC[C@H](NC(=O)[C@H](CC(C)C)NC(=O)CNC(=O)[C@H](Cc1c[nH]c2ccccc12)NC(=O)[C@H](Cc1ccccc1)NC(=O)[C@@H](N)CCCN=C(N)N)C(N)=O (H-RFWGLM-NH2)	–	360	6.44	–	4.2	0.9	–	4200	0.5	5.38	–	Activity [3]: 0.5
CSCC[C@H](NC(=O)[C@H](CC(C)C)NC(=O)[C@H](Cc1c[nH]c2ccccc12)NC(=O)[C@H](Cc1ccccc1)NC(=O)[C@H](Cc1c[nH]c2ccccc12)NC(=O)[C@H](CCC(N)=O)NC(=O)[C@H](CCC(N)=O)NC(=O)[C@@H]1CCCN1)C(N)=O (H-PQQWFWLM-NH2)	–	–	–	<0.1	–	–	–	–	–	–	1 and 1.01	pA2-pA10 [1]: 1; pA2 [4]: 5.65 and 5.96; ED50 [14]: inactive; Kb [6]: 2240 nM; ED50 [15]: inactive
CSCC[C@H](NC(=O)[C@H](CC(C)C)NC(=O)[C@H](Cc1c[nH]c2ccccc12)NC(=O)[C@H](Cc1ccccc1)NC(=O)[C@H](Cc1ccccc1)NC(=O)[C@@H](N)CCCN=C(N)N)C(N)=O (H-RFFWLM-NH2)	6	1300	5.88	2.7	20.3	–	970	860	0.1	6.06	–	–
